Source: ChEMBL document CHEMBL3352586, “Pyridyl benzamides as a novel class of potent inhibitors for the kinetoplastid Trypanosoma brucei” (J Med Chem, 2014)
In brackets after ≈: the same amount, converted by molar mass.

What was measured:
[1] = system: Trypanosoma brucei brucei; experiment: Antimicrobial activity against bloodstream form of Trypanosoma brucei brucei 427 after 48 hrs by alamar blue assay; type: functional, organism-based; details: Trypanosoma brucei, 427, 48 h
[2] = Selectivity index, ratio of IC50 for HEK293 cells to IC50 for Trypanosoma brucei brucei 427; type: toxicity, cell-based; details: human, read-out: Ratio IC50
[3] = system: Trypanosoma brucei brucei; experiment: Antimicrobial activity against bloodstream form of Trypanosoma brucei brucei 427 at 10 uM after 48 hrs by alamar blue assay; type: functional; details: Trypanosoma brucei, 427, 48 h
[4] = Partition coefficient, log D of the compound at pH 7.4 by HPLC method; type: physicochemical; details: octanol/water
In short: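 Distribution coefficient at pH 7.4 was measured chromatographically.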

[5] = Kinetic solubility of the compound at 10 mg/ml at pH 2 by nephelometry; type: physicochemical; details: buffer, read-out: Kinetic_solubility
In short: (§1)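 Kinetic solubility was read by nephelometry at pH 2 and pH 6.5 and reported as μg/mL ranges.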

[6] = Kinetic solubility of the compound at 10 mg/ml at pH 6.5 by nephelometry; type: physicochemical; details: buffer, read-out: Kinetic_solubility; in short: as §1
[7] = Plasma protein binding in human […] by chromatographic method; type: ADME, cell-free; details: read-out: PPB (converted)
In short: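 Human plasma protein binding was estimated by a chromatographic method.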

Liver microsome = experiment: Intrinsic clearance in human liver microsomes at 1 uM after 60 mins by LC-MS analysis; type: ADME; details: 1 h
In short: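 In vitro intrinsic clearance was measured in human liver microsomes and expressed per mg protein. A hepatic extraction ratio (E_H) was predicted from the in vitro data.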

[8] = system: Trypanosoma brucei rhodesiense; experiment: Antimicrobial activity against bloodstream form of Trypanosoma brucei rhodesiense STIB 900 after 70 hrs by alamar blue assay; type: functional, organism-based; details: STIB 900, 70 h
In short: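 Trypanosoma brucei rhodesiense STIB 900 bloodstream-form trypomastigotes, with melarsoprol as reference drug.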

Leishmania donovani = experiment: Antimicrobial activity against amastigote form of Leishmania donovani MHOM/ET/67/L82 after 70 hrs by alamar blue assay; type: functional, organism-based; details: MHOM/ET/67/L82, 70 h
In short: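 Leishmania donovani MHOM-ET-67/L82 axenic amastigotes, with miltefosine as reference drug.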

Plasmodium falciparum = experiment: Antimicrobial activity against erythrocytic stage of Plasmodium falciparum NF54 infected in human washed RBC assessed as [3H]-hypoxanthine incorporation incubated for 48 hrs prior to [3H]-hypoxanthine addition measured after 24 hrs by liquid scintillation counting analysis; type: functional, organism-based
L6 = experiment: Cytotoxicity against rat L6 cells after 70 hrs by alamar blue assay; type: cell-based; details: L6, 70 h
In short: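 Cytotoxicity on the rat skeletal myoblast L-6 strain, with podophyllotoxin as reference drug.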

Trypanosoma cruzi = experiment: Antimicrobial activity against amastigote form of Trypanosoma cruzi Tulahuen C2C4 infected in rat L6 cells after 96 hrs by microscopic analysis; details: Tulahuen C2C4, L6, 96 h

Compound | IC50 [1] | selectivity ratio [2] | inhibition at 10 µM [3] | also measured
Cc1ccccc1C(=O)Nc1cccc(N)n1 | 4600 nM | > 19 |  | 
Cc1ccccc1C(=O)Nc1ccccc1C#N |  |  | < 10% | 
Cc1ccccc1C(=O)Nc1ccon1 |  |  | < 10% | 
Cc1ccccc1C(=O)Nc1ncco1 |  |  | < 10% | 
Cc1ccccc1C(=O)Nc1cc[nH]n1 |  |  | < 10% | 
Cc1ccccc1C(=O)Nc1ncns1 |  |  | < 10% | 
Cc1ccccc1C(=O)Nc1ccsc1 |  |  | < 10% | 
Cc1ccccc1C(=O)N(C)c1ccccn1 |  |  | 18% | 
CCc1ccccc1C(=O)Nc1ccccn1 | 2740 nM | 30 |  | 
O=C(Nc1ccccn1)c1ccccc1F |  |  | 35% | 
O=C(Nc1ccccn1)c1ccccc1Cl |  |  | 44% | 
O=C(Nc1ccccn1)c1ccccc1OC(F)(F)F |  |  | 13% | 
Cc1c(F)cccc1C(=O)Nc1ccccn1 | 890 nM | 94 |  | logD [4]: 2.6; solubility kinetic [5]: 50 µg/mL (≈ 217 µM); solubility kinetic [6]: 25 µg/mL (≈ 109 µM); fraction unbound [7]: 0.321; CLint (Liver microsome): 58 µL/min/mg; IC50 [8]: 610 nM; IC50 (Leishmania donovani): > 131000 nM; IC50 (Plasmodium falciparum): 103000 nM; IC50 (L6): 310000 nM; IC50 (Trypanosoma cruzi): 198000 nM
O=C(Nc1ccccn1)c1cccc(F)c1 | 7330 nM | 11 |  | 
Cc1c(Cl)cccc1C(=O)Nc1ccccn1 | 630 nM | 132 |  | 
Cc1c(Br)cccc1C(=O)Nc1ccccn1 | 5700 nM | 15 |  | 
Cc1cccc(C(=O)Nc2ccccn2)c1C | 3500 nM | 24 |  | 
COc1cccc(C(=O)Nc2ccccn2)c1C |  |  | 10% | 
Cc1ncccc1C(=O)Nc1ccccn1 |  |  | 21% | 
Cc1cc(F)ccc1C(=O)Nc1ccccn1 | 1900 nM | 44 |  | 
Cc1cc(Cl)ccc1C(=O)Nc1ccccn1 | 1100 nM | 76 |  | 
COc1ccc(C(=O)Nc2ccccn2)c(C)c1 |  |  | < 10% | 

Compound | IC50 [1] | selectivity ratio [2] | inhibition at 10 µM [3] | also measured
Cc1ccc(C(=O)Nc2ccccn2)c(C)c1 | 980 nM | 85 |  | IC50 [8]: 240 nM; IC50 (Leishmania donovani): > 133000 nM; IC50 (Plasmodium falciparum): 93000 nM; IC50 (L6): 283000 nM; IC50 (Trypanosoma cruzi): 187000 nM
CCC/C=C/c1ccc(C(=O)Nc2ccccn2)c(C)c1 |  |  | 24% | 
Cc1cc(-c2ccccc2)ccc1C(=O)Nc1ccccn1 |  |  | < 10% | 
Cc1ccc(F)cc1C(=O)Nc1ccccn1 |  |  | < 10% | 
Cc1ccc(Br)cc1C(=O)Nc1ccccn1 |  |  | < 10% | 
Cc1ccc(C)c(C(=O)Nc2ccccn2)c1 |  |  | 22% | 
COc1ccc(C)c(C(=O)Nc2ccccn2)c1 |  |  | < 10% | 
Cc1ccncc1C(=O)Nc1ccccn1 |  |  | < 10% | 
Cc1cccc(C)c1C(=O)Nc1ccccn1 |  |  | < 10% | 
Cc1cccc(F)c1C(=O)Nc1ccccn1 |  |  | 45% | 
Cc1cccnc1C(=O)Nc1ccccn1 |  |  | 12% | 
Cc1ccnc(NC(=O)c2cccc(F)c2C)c1 | 830 nM | 100 |  | logD [4]: 3.5; solubility kinetic [5]: > 100 µg/mL; solubility kinetic [6]: 25 µg/mL (≈ 102 µM); fraction unbound [7]: 0.276; CLint (Liver microsome): 237 µL/min/mg
Cc1ccnc(NC(=O)c2ccc(F)c(F)c2C)c1 | 900 nM | 93 |  | IC50 [8]: 640 nM; IC50 (Leishmania donovani): > 113000 nM; IC50 (Plasmodium falciparum): 72000 nM; IC50 (L6): 223000 nM; IC50 (Trypanosoma cruzi): 147000 nM
Cc1c(C(=O)Nc2cc(Cl)ccn2)ccc(F)c1F | 530 nM | 160 |  | 
Cc1c(F)cccc1C(=O)Nc1cc(F)ccn1 | 100 nM | 851 |  | 
Cc1c(C(=O)Nc2cc(F)ccn2)ccc(F)c1F | 190 nM | 450 |  | 
COc1ccc(NC(=O)c2cccc(F)c2C)nc1 | 2300 nM | 4 |  | 
COc1ccc(NC(=O)c2ccc(F)cc2C)nc1 | 2600 nM | 32 |  | 
O=C(Nc1ccccn1)c1ccccc1 | 9070 nM | 9.2 |  | 
O=C(Nc1ccc2ccccc2n1)c1ccccc1-c1ccccc1 |  |  | 53% | 
Cc1ccc(NC(=O)c2cc(S(=O)(=O)NC(C)(C)C)ccc2C)nc1 |  |  | 12% | 
CCN(CC)CCCC(C)Nc1ccnc2cc(Cl)ccc12 (configuration not stated) [CHLOROQUINE] |  |  |  | EC50 (Plasmodium falciparum): 0.11 µg/mL (≈ 0.344 µM)
